Reference: ChEMBL document CHEMBL1125344, “(Pyridylcyanomethyl)piperazines as orally active PAF antagonists” (J Med Chem, 1992)

Columns and labels:
[1] = target: Platelet-activating factor receptor (Mus musculus) (UniProt Q62035); experiment: Oral dose required to inhibit PAF-induced mortality (PAF-Antagonistic activity)in mice by 50%.; type: functional; settings: Mus sp.
Summary of the method: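 Male Swiss mice, 22-26 g, in groups of 10. Compound or saline given po (20 mL/kg) 60 min before C18-PAF 100 µg/kg plus propranolol 1 mg/kg by tail vein. ID50 from percent inhibition of mortality versus controls.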

[2] = target: Platelet-activating factor receptor (Rattus norvegicus) (UniProt P46002); experiment: In vivo dose administered intravenously to inhibit PAF-induced hypotension (PAF-Antagonistic activity) in normotensive rats by 57%.; type: functional, organism-based
[3] = target: Platelet-activating factor receptor (Rattus norvegicus) (UniProt P46002); experiment: In vivo dose administered intravenously to inhibit PAF-induced hypotension (PAF-Antagonistic activity) in normotensive rats by 56%.; type: functional, organism-based
Summary of the method: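 Male Sprague-Dawley rats, 180-220 g, anesthetized with sodium pentobarbital ip; blood pressure recorded from left carotid artery. Compound given iv in saline (1 mL/kg) via femoral vein 3 min before PAF 0.5 μg/kg iv; initial dose 5 mg/kg. Percentage inhibition of PAF-induced hypotension calculated versus vehicle-treated controls.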

Platelet-activating factor receptor (Rattus norvegicus), sequence (P46002 whole entry): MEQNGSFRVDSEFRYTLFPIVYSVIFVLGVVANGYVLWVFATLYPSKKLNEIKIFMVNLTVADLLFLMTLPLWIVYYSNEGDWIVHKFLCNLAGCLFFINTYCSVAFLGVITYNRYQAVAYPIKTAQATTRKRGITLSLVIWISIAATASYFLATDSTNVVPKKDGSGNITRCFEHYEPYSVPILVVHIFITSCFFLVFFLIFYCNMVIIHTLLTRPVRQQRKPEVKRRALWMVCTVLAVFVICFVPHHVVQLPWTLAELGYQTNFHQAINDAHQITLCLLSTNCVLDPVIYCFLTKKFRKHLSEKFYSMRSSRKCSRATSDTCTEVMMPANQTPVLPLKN
Platelet-activating factor receptor (Mus musculus), sequence (Q62035 whole entry): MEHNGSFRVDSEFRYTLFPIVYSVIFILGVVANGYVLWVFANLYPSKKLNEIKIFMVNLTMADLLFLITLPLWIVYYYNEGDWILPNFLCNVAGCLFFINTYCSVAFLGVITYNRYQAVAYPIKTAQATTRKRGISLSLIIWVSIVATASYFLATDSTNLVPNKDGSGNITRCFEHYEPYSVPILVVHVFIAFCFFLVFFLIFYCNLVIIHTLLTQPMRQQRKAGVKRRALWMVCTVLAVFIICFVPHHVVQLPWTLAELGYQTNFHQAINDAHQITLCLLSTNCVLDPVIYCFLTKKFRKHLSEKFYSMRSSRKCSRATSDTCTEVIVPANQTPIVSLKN

Structure (SMILES) | ID50 [1] [mg/kg] | ID50 [2] [mg/kg] | ID50 [3] [mg/kg]
N#CC(c1cccnc1)N1CCN(C(=O)CCCc2ccccc2)CC1 (stereo not drawn) | 50 | 5 | –
N#CC(c1cccnc1)N1CCN(C(=O)Cc2ccc3ccccc3c2)CC1 (stereo not drawn) | – | – | 5
